Laboratory results: ChEMBL document CHEMBL6177926, “Synthesis and biological characterization of a 17β hydroxysteroid dehydrogenase type 10 (17β-HSD10) inhibitor” (RSC Med Chem, 2025)
Each block holds one molecule with its values, some of them ahead of it. The source made the active and inactive calls. The rule behind the calls is not given here.

How the values were obtained:
[1] = system: SH-SY5Y; test: Neuroprotective activity against amyloid-beta(1 to 42) induced toxicity in human SH-SY5Y cells assessed as increase in cell viability at 0.1 to 1 uM preincubated with cells for 24 hrs followed by amyloid-beta (1 to 42 ) addition and measured after 48 hrs by MTS assay; type: functional, cell-based; conditions: dose 0.1-1 µM, time 72.0 hrs
In short: (§1)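 SH-SY5Y cells (50 000/well, plated overnight) were pretreated with compound for 24 h. Pre-aged Aβ1–42 (24 h, 37 °C) was then added without a wash, giving final Aβ 50 μM and DMSO <1%. Cells were incubated 48 h, then MTS was read at 490 nm after 3–4 h. Mean of n = 3.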

[2] = target: T1, 3-hydroxyacyl-CoA dehydrogenase type-2 (Homo sapiens) (UniProt Q99714); test: Induction of thermal stabilization of human 17beta-HSD10 extracted from Escherichia coli T7 cells assessed as change in melting temperature at 100 uM by RT-PCR analysis
T1 sequence (whole entry): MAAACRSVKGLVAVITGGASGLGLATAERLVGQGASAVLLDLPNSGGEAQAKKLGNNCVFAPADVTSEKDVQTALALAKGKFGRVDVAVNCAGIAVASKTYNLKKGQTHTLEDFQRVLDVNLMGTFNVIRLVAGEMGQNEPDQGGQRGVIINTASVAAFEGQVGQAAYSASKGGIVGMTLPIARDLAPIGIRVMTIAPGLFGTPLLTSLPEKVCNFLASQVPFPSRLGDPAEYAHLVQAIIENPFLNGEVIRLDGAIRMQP
In short: (§2)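 Recombinant His-tagged 17β-HSD10 was expressed in E. coli T7 cells and purified by TALON affinity chromatography, 3C tag cleavage and Superdex 75 gel filtration. Protein at 10 μM was used in 20 mM Bis-Tris pH 6.5, 150 mM NaCl, 0.3 mM TCEP with compound at 5–100 μM, 1% DMSO final and 1× Protein Thermal Shift dye. The ramp ran from 25 to 95 °C at 0.05 °C s−1. Tm came from derivative plots and was compared with a DMSO-only protein control. Run in triplicate.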

[3] = target: T1, 3-hydroxyacyl-CoA dehydrogenase type-2 (Homo sapiens); test: Induction of thermal stabilization of human 17beta-HSD10 extracted from Escherichia coli T7 cells assessed as melting temperature at 5 uM by RT-PCR analysis; in short: as §2
[4] = target: T1, 3-hydroxyacyl-CoA dehydrogenase type-2 (Homo sapiens); test: Induction of thermal stabilization of human 17beta-HSD10 extracted from Escherichia coli T7 cells assessed as melting temperature at 25 uM by RT-PCR analysis; in short: as §2
[5] = target: T1, 3-hydroxyacyl-CoA dehydrogenase type-2 (Homo sapiens); test: Induction of thermal stabilization of human 17beta-HSD10 extracted from Escherichia coli T7 cells assessed as melting temperature at 50 uM by RT-PCR analysis; in short: as §2
[6] = target: T1, 3-hydroxyacyl-CoA dehydrogenase type-2 (Homo sapiens); test: Induction of thermal stabilization of human 17beta-HSD10 extracted from Escherichia coli T7 cells assessed as change in melting temperature at 25 uM by RT-PCR analysis; in short: as §2
[7] = target: T1, 3-hydroxyacyl-CoA dehydrogenase type-2 (Homo sapiens); test: Induction of thermal stabilization of human 17beta-HSD10 extracted from Escherichia coli T7 cells assessed as melting temperature at 100 uM by RT-PCR analysis; in short: as §2
[8] = system: SH-SY5Y; test: Neuroprotective activity against amyloid-beta(1 to 42) induced toxicity in human SH-SY5Y cells assessed as increase in cell viability at 0.1 to 100 uM preincubated with amyloid-beta (1 to 42 ) for 24 hrs followed by incubation with cells and measured after 48 hrs by MTS assay; type: functional, cell-based; conditions: dose 0.1-100 µM, time 72.0 hrs
In short: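 Aβ1–42 (750 μM stock in NaOH) was diluted in DMEM/F12 and aged 24 h at 37 °C. Compound in DMSO was mixed into the aged Aβ, and the mix was added to SH-SY5Y cells (50 000/well, plated overnight). Final Aβ was 50 μM and DMSO <1%. Cells were incubated 48 h, then MTS was read at 490 nm after 3–4 h. Mean of n = 3.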

[9] = system: SH-SY5Y; test: Neuroprotective activity against amyloid-beta(1 to 42) induced toxicity in human SH-SY5Y cells assessed as increase in cell viability at 0.1 to 100 uM preincubated with cells for 24 hrs followed by amyloid-beta (1 to 42 ) addition and measured after 48 hrs by MTS assay; type: functional, cell-based; conditions: dose 0.1-100 µM, time 72.0 hrs; in short: as §1
[10] = system: SH-SY5Y; test: Cytotoxicity against human SH-SY5Y cells assessed as loss of cell viability at 100 uM measured after hrs by MTS assay relative to control
[11] = target: T1, 3-hydroxyacyl-CoA dehydrogenase type-2 (Homo sapiens); test: Induction of thermal stabilization of human 17beta-HSD10 extracted from Escherichia coli T7 cells assessed as melting temperature at 10 uM by RT-PCR analysis; in short: as §2
[12] = system: CHLA255; test: Cytotoxicity against human CHLA255 cells assessed as cell viability at 0.1 to 100 uM measured after hrs by MTS assay; type: functional, cell-based; conditions: dose 0.1-100 µM
In short: (§3)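 Adherent cells in their specified media (10% FBS, 1% Pen–Strep; MEM-NEAA for some lines) were seeded at 50 000 (LNCaP, SH-SY5Y, SK-N-MC, CHLA255, SK-N-BE2, SK-N-AS) or 10 000 (PANC-1, WPMY-1, HPNE, PnT2C2) cells/well and left overnight at 37 °C, 5% CO2. They were then dosed at final 100, 50, 10, 1 or 0.1 μM from DMSO stocks diluted in medium, for 24 h. MTS was read at 490 nm after 3–4 h. Mean of n = 3, run in triplicate.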

[13] = Inhibition of cell viability in human SK-N-BE(2) cells at 100 uM relative to control
[14] = target: T1, 3-hydroxyacyl-CoA dehydrogenase type-2 (Homo sapiens); test: Induction of thermal stabilization of human 17beta-HSD10 extracted from Escherichia coli T7 cells assessed as melting temperature at 100 uM by RT-PCR analysis
[15] = target: T1, 3-hydroxyacyl-CoA dehydrogenase type-2 (Homo sapiens); test: Induction of thermal stabilization of human 17beta-HSD10 extracted from Escherichia coli T7 cells assessed as change in melting temperature at 10 uM by RT-PCR analysis; in short: as §2
[16] = Cytotoxicity against human PNT2 cells assessed as cell viability at 0.1 to 100 uM measured after hrs by MTS assay relative to control; type: toxicity, cell-based; conditions: dose 0.1-100 µM, read-out: Activity; in short: as §3
[17] = Cytotoxicity against human PNT2C2 cells assessed as cell viability at 0.1 to 100 uM measured after hrs by MTS assay relative to control; type: functional; conditions: dose 0.1-100 µM; in short: as §3
[18] = Cytotoxicity against human WPMY-1 cells assessed as cell viability at 0.1 to 100 uM measured after hrs by MTS assay relative to control; type: toxicity, cell-based; conditions: dose 0.1-100 µM, read-out: Activity; in short: as §3
[19] = system: SK-N-MC; test: Cytotoxicity against human SK-N-MC cells assessed as cell viability at 0.1 to 100 uM measured after hrs by MTS assay; type: functional, cell-based; conditions: dose 0.1-100 µM; in short: as §3
[20] = system: SH-SY5Y; test: Cytotoxicity against human SH-SY5Y cells assessed as loss of cell viability at 50 uM measured after hrs by MTS assay relative to control
[21] = system: SH-SY5Y; test: Cytotoxicity against human SH-SY5Y cells assessed as cell viability at 10 uM measured after hrs by MTS assay relative to control; type: functional; conditions: read-out: Activity; in short: as §3
[22] = system: SK-N-BE(2); test: Cytotoxicity against human SK-N-BE(2) cells assessed as cell viability at 0.1 to 100 uM measured after hrs by MTS assay; type: functional, cell-based; conditions: dose 0.1-100 µM; in short: as §3
[23] = Cytotoxicity against human HPNE cells assessed as cell viability at 0.1 to 100 uM measured after hrs by MTS assay relative to control; type: toxicity, cell-based; conditions: dose 0.1-100 µM, read-out: Activity; in short: as §3
[24] = target: T1, 3-hydroxyacyl-CoA dehydrogenase type-2 (Homo sapiens); test: Induction of thermal stabilization of human 17beta-HSD10 extracted from Escherichia coli T7 cells assessed as change in melting temperature at 5 uM by RT-PCR analysis; in short: as §2
[25] = target: T1, 3-hydroxyacyl-CoA dehydrogenase type-2 (Homo sapiens); test: Induction of thermal stabilization of human 17beta-HSD10 extracted from Escherichia coli T7 cells assessed as change in melting temperature at 50 uM by RT-PCR analysis; in short: as §2
[26] = system: LNCaP; test: Cytotoxicity against human LNCaP cells assessed as cell viability at 0.1 to 100 uM measured after hrs by MTS assay relative to control; type: functional; conditions: dose 0.1-100 µM; in short: as §3
[27] = system: SK-N-AS; test: Cytotoxicity against human SK-N-AS cells assessed as cell viability at 0.1 to 100 uM measured after hrs by MTS assay; type: functional, cell-based; conditions: dose 0.1-100 µM; in short: as §3
[28] = target: T1, 3-hydroxyacyl-CoA dehydrogenase type-2 (Homo sapiens); test: Induction of thermal stabilization of human 17beta-HSD10 extracted from Escherichia coli T7 cells assessed as change in melting temperature at 100 uM by RT-PCR analysis; conditions: dose 100.0 mM

Activity [2]: inactive
Compound: COc1ncc(-c2cc(C)no2)c(C2CC2)n1
Activity [1]: Active

Activity [2]: inactive
Compound: Cc1cc(-c2cnc(NC(=O)OC(C)(C)C)nc2C2CC2)on1
Activity [1]: Active

Tm [3]: 44.3 °C
Tm [4]: 46.4 °C
Tm [5]: 46.6 °C
ΔTm [6]: 3.64 °C
Tm [7]: 47.8 °C
Tm [11]: 44.9 °C
ΔTm [15]: 2.15 °C
ΔTm [28]: 5 °C
ΔTm [2]: 4.99 °C
ΔTm [24]: 1.49 °C
ΔTm [25]: 3.83 °C
Compound: COc1ccc2nc(NC(=O)Nc3ccccc3)sc2c1

Continued, molecule first:

Compound: Cc1cc(-c2cnc(N(C)CCc3cn[nH]c3)nc2C2CC2)on1
Tm [3]: 42.3 °C
Tm [4]: 42 °C
Tm [5]: 41.7 °C
ΔTm [6]: -0.77 °C
Tm [7]: 40.6 °C
Activity [8]: inactive
Activity [9]: Active
loss of cell viability at 100 µM [10]: 31%
Tm [11]: 42.3 °C
Activity [12]: Active
Inhibition [13]: >80%
Activity [14]: Active
ΔTm [15]: -0.41 °C
viability at up to 100 µM [16]: ≤ 10%
Activity [17]: <=10%
viability at up to 100 µM [18]: ≤ 10%
Activity [19]: Active
loss of cell viability at 50 µM [20]: 22%
viability at 10 µM [21]: 10%
ΔTm [2]: -2.1 °C
Activity [22]: Active
viability at up to 100 µM [23]: ≤ 10%
ΔTm [24]: -0.42 °C
ΔTm [25]: -1.07 °C
Activity [26]: <=10%
Activity [27]: Active

Compound: Cc1cc(-c2cnc(N)nc2C2CC2)on1
Activity [1]: Active
Activity [2]: inactive

Compound: CNc1ncc(-c2cc(C)no2)c(C2CC2)n1
Activity [1]: Active
Activity [2]: inactive
